Assay results as given in ChEMBL document CHEMBL3745678, “Novel β-Carboline/Hydroxamic Acid Hybrids Targeting Both Histone Deacetylase and DNA Display High Anticancer Activity via Regulation of the p53 Signaling Pathway” (J Med Chem, 2015).
Activity calls are given as the source filed them. The calls are words filed in the database; no cut-off is given here.

How the values were obtained:
[1] = Antiproliferative activity against human HCT116 cells assessed as cell viability after 48 hrs by MTT assay; assay type: functional, cell-based, HCT-116; conditions: Homo sapiens, HCT-116, 48 h
[2] = Antiproliferative activity against human SW620 cells assessed as cell viability after 48 hrs by MTT assay; assay type: functional, cell-based; conditions: SW-620, 48 h
Histone deacetylase = test: Inhibition of HDAC in human HeLa cell nuclear extract using Boc-Lys (Ac)-AMC as substrate after 60 mins by fluorometric analysis; assay type: cell-based
SW480 = test: Antiproliferative activity against human SW480 cells assessed as cell viability after 48 hrs by MTT assay; assay type: functional, cell-based; conditions: SW480, 48 h
LoVo [3] = test: Antiproliferative activity against human LoVo cells assessed as cell viability after 48 hrs by MTT assay; assay type: functional, cell-based
SW-620 = test: Antiproliferative activity against human SW620 cells at 25 uM after 48 hrs by MTT assay; assay type: functional, cell-based
Procedure, shortened: (§1)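 Single-point screen at 25 µM in HCT116, SW620 and LOVO cells. Cells seeded at 10^4 cells/ml in DMEM + 10% FBS and left to adhere overnight at 37 °C, 5% CO2. MTT read 48 h after dosing with 0.1% DMSO as the negative control. Inhibition % = (1 − OD treated/OD control) × 100; mean ± SD of three measurements.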

LoVo [4] = test: Antiproliferative activity against human LoVo cells at 25 uM after 48 hrs by MTT assay; assay type: functional, cell-based; procedure, shortened: as §1
HCT-116 [5] = test: Antiproliferative activity against human HCT116 cells at 25 uM after 48 hrs by MTT assay; assay type: functional, cell-based; procedure, shortened: as §1
[6] = target: T1, Protein deacetylase HDAC6 (Homo sapiens, UniProt Q9UBN7); test: Inhibition of recombinant human HDAC6 using Boc-Lys (Ac)-AMC as substrate after 60 mins by fluorometric analysis
T1 sequence (Q9UBN7 whole entry): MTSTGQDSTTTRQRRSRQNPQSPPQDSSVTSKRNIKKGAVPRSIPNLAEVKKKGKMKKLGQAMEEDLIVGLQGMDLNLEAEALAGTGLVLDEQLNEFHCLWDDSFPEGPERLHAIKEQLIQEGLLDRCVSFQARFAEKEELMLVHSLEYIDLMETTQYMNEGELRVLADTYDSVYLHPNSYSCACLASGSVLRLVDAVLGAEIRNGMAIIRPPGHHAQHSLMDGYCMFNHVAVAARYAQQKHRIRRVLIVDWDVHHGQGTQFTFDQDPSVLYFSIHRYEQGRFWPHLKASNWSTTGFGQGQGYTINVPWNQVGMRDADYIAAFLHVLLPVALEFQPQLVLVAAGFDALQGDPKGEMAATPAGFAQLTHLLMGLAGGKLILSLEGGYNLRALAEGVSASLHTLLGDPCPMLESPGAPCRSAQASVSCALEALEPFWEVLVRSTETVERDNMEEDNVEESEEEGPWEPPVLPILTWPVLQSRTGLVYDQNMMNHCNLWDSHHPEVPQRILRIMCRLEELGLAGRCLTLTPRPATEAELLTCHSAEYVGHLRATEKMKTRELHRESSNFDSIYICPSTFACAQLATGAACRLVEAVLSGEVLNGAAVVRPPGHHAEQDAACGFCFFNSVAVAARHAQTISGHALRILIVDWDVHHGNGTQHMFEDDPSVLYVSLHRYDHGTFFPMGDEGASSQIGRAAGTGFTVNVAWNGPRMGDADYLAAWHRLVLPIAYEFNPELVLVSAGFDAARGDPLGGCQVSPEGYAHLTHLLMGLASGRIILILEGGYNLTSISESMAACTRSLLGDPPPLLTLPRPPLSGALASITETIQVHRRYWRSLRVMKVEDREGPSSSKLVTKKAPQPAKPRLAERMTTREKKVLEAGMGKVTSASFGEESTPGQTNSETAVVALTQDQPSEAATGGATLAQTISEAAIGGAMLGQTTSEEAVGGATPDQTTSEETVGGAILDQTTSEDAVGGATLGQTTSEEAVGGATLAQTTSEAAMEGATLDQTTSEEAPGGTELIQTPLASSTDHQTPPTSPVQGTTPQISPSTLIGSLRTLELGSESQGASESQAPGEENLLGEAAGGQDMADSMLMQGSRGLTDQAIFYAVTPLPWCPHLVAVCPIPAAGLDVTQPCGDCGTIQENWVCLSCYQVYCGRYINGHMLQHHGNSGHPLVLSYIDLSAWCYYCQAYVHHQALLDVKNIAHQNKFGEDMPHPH

HCT-116 [7] = test: Potency index, ratio of SAHA IC50 to compound IC50 for human HCT116 cells; assay type: functional
Procedure, shortened: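 HCT116 cells seeded at 10^4 cells/ml and adhered overnight, then treated 48 h over a concentration series with 0.1% DMSO as control. MTT readout; IC50 derived from inhibition % = (1 − OD treated/OD control) × 100, three independent measurements. Index = SAHA IC50 ÷ compound IC50.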

Histone deacetylase 1 = Histone deacetylase 1 (Homo sapiens, UniProt Q13547); test: Inhibition of recombinant human HDAC1 using Boc-Lys (Ac)-AMC as substrate after 60 mins by fluorometric analysis
Histone deacetylase 8 = target: T2, Histone deacetylase 8 (Homo sapiens, UniProt Q9BY41); test: Inhibition of recombinant human HDAC8 using Boc-Lys (Ac)-AMC as substrate after 60 mins by fluorometric analysis
T2 sequence (Q9BY41 whole entry): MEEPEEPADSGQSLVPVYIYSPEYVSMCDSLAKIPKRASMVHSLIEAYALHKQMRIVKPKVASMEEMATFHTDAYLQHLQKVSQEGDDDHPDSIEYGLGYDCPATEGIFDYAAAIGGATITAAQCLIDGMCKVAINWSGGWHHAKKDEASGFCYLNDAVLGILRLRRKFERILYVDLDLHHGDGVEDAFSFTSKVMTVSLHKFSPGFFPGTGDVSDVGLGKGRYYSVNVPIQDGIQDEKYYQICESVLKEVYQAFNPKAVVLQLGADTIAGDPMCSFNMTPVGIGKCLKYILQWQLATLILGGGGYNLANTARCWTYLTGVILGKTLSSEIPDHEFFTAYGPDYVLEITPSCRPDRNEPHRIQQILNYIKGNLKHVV

Histone deacetylase 1, sequence (Q13547 whole entry): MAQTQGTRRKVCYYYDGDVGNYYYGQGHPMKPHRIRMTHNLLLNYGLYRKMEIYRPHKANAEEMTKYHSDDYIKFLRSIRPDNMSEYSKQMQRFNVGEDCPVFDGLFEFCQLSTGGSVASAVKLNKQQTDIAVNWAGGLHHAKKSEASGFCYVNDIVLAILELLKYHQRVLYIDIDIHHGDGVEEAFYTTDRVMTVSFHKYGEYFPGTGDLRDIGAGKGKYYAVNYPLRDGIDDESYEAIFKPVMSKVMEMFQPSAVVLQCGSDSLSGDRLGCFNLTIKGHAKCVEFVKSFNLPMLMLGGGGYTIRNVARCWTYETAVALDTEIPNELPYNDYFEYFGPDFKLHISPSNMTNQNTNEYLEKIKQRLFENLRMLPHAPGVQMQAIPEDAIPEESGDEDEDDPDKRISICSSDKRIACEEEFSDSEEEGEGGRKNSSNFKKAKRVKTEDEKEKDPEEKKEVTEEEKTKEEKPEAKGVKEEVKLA

| IC50 (Histone deacetylase) | IC50 (SW480) | IC50 (LoVo [3]) | IC50 [6] | IC50 (Histone deacetylase 1) | IC50 (Histone deacetylase 8) | Structure (SMILES) | IC50 [1] | IC50 [2] | Activity (SW-620) | Activity (LoVo [4]) | Activity (HCT-116 [5]) | Ratio IC50 (HCT-116 [7]) |
| --- | --- | --- | --- | --- | --- | --- | --- | --- | --- | --- | --- | --- |
| 1.43 µM | – | – | – | – | – | Cc1nc(C(=O)NCCCCCC(=O)NO)cc2c1[nH]c1ccccc12 | – | – | inactive | inactive | inactive | – |
| 0.86 µM | 5.8 µM | 6.24 µM | – | – | – | COc1ccc(-c2nc(NC(=O)NCCCCC(=O)NO)cc3c4ccccc4n(C)c23)cc1 | 3.87 µM | 5.09 µM | – | – | – | – |
| 1.33 µM | 4.4 µM | 5.66 µM | – | – | – | COc1ccc(-c2nc(NC(=O)NCCC(=O)NO)cc3c4ccccc4n(C)c23)cc1 | 4.27 µM | 5.02 µM | – | – | – | – |
| 3.02 µM | 10.5 µM | > 12.5 µM | – | – | – | COc1ccc(-c2nc(C(=O)NCC(=O)NO)cc3c2[nH]c2ccccc23)cc1 | > 12.5 µM | 6.92 µM | Active | Active | Active | – |
| 0.67 µM | 4.65 µM | 3.77 µM | 0.061 µM | 0.13 µM | 0.39 µM | COc1ccc(-c2nc(C(=O)NCCCC(=O)NO)cc3c2[nH]c2ccccc23)cc1 | 2.72 µM | 4.46 µM | Active | Active | Active | 2 |
| 0.81 µM | 4.43 µM | 5.28 µM | – | – | – | COc1ccc(-c2nc(C(=O)NCCCCC(=O)NO)cc3c2[nH]c2ccccc23)cc1 | 3.35 µM | 2.53 µM | Active | Active | Active | – |
| 1.05 µM | > 12.5 µM | > 12.5 µM | – | – | – | COc1ccc(-c2nc(NC(=O)NCCCCCC(=O)NO)cc3c4ccccc4n(C)c23)cc1 | 8.76 µM | 9.53 µM | – | – | – | – |
| 0.43 µM | 3.11 µM | 3.61 µM | 0.36 µM | 0.11 µM | 0.43 µM | COc1ccc(-c2nc(NC(=O)NCCC(=O)NO)cc3c2[nH]c2ccccc23)cc1 | 3.08 µM | 2.69 µM | – | – | – | – |
| 2.24 µM | 10.1 µM | 9.36 µM | – | – | – | COc1ccc(-c2nc(NC(=O)NCC(=O)NO)cc3c2[nH]c2ccccc23)cc1 | 8.52 µM | 7.12 µM | – | – | – | – |
| 5.37 µM | – | – | – | – | – | Cc1nc(C(=O)NCC(=O)NO)cc2c1[nH]c1ccccc12 | – | – | inactive | inactive | inactive | – |
| 0.82 µM | 5.09 µM | 7.34 µM | – | – | – | COc1ccc(-c2nc(NC(=O)NCCCCCC(=O)NO)cc3c2[nH]c2ccccc23)cc1 | 4.84 µM | 6.25 µM | – | – | – | – |

The next lines start with the compound.

| Structure (SMILES) | IC50 (Histone deacetylase) | IC50 (SW480) | IC50 (LoVo [3]) | IC50 [6] | IC50 (Histone deacetylase 1) | IC50 (Histone deacetylase 8) | IC50 [1] | IC50 [2] | Activity (SW-620) | Activity (LoVo [4]) | Activity (HCT-116 [5]) | Ratio IC50 (HCT-116 [7]) |
| --- | --- | --- | --- | --- | --- | --- | --- | --- | --- | --- | --- | --- |
| COc1ccc(-c2nc(NC(=O)NCC(=O)NO)cc3c4ccccc4n(C)c23)cc1 | 3.16 µM | 9.81 µM | > 12.5 µM | – | – | – | 9.3 µM | 8.36 µM | – | – | – | – |
| O=C(CCNC(=O)c1cc2c(cn1)[nH]c1ccccc12)NO | 3.23 µM | – | – | – | – | – | – | – | inactive | inactive | inactive | – |
| O=C(CCCCNC(=O)c1cc2c(cn1)[nH]c1ccccc12)NO | 1.43 µM | – | – | – | – | – | – | – | inactive | inactive | inactive | – |
| COc1ccc(-c2nc(C(=O)NCCCCCC(=O)NO)cc3c2[nH]c2ccccc23)cc1 | 1.17 µM | 9.83 µM | 7.9 µM | – | – | – | 7.16 µM | 8.06 µM | Active | Active | Active | – |
| O=C(CCCNC(=O)c1cc2c(cn1)[nH]c1ccccc12)NO | 1.56 µM | – | – | – | – | – | – | – | inactive | inactive | inactive | – |
| O=C(CCCCCNC(=O)c1cc2c(cn1)[nH]c1ccccc12)NO | 1.81 µM | – | – | – | – | – | – | – | inactive | inactive | inactive | – |
| Cc1nc(C(=O)NCCCC(=O)NO)cc2c1[nH]c1ccccc12 | 1.21 µM | – | – | – | – | – | – | – | inactive | inactive | inactive | – |
| Cc1nc(C(=O)NCCCCC(=O)NO)cc2c1[nH]c1ccccc12 | 1.26 µM | – | – | – | – | – | – | – | inactive | inactive | inactive | – |
| COc1ccc(-c2nc(C(=O)NCCC(=O)NO)cc3c2[nH]c2ccccc23)cc1 | 1.31 µM | 11.2 µM | 9.01 µM | – | – | – | 8.64 µM | 6.73 µM | Active | Active | Active | – |
| COc1ccc(-c2nc(NC(=O)NCCCCC(=O)NO)cc3c2[nH]c2ccccc23)cc1 | 0.35 µM | 1.73 µM | 2.17 µM | 0.093 µM | 0.079 µM | 0.2 µM | 0.99 µM | 2.02 µM | – | – | – | – |
| O=C(CNC(=O)c1cc2c(cn1)[nH]c1ccccc12)NO | 6.17 µM | – | – | – | – | – | – | – | inactive | inactive | inactive | – |
| Cc1nc(C(=O)NCCC(=O)NO)cc2c1[nH]c1ccccc12 | 2.45 µM | – | – | – | – | – | – | – | inactive | inactive | inactive | – |
